Measurements from ChEMBL document CHEMBL1122898, “Antiulcer agents. 1. Gastric antisecretory and cytoprotective properties of substituted imidazo[1,2-a]pyridines” (1985).

Columns and labels:
Format in all cases: functional
Rattus norvegicus [1] = test: Gastric antisecretory activity in the pylorus-ligated rat and the reduction in acid output was measured after 4 hr by intraperitoneal (ip) administration of 40 mg/kg dose.
Summary of the method: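 Male Charles River CD rats, 150–200 g, fasted 24 h. Pylorus ligated under Brevital anesthesia. 40 mg/kg given ip in 2.5% Tween 80 at ligation. Stomach contents collected at 4 h and titrated with 0.1 N NaOH to pH 7.0. % inhibition from mean AO, 6 treated vs 8 control rats. Student's t test.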

Canis familiaris [2] = test: Inhibition of histamine stimulated gastric acid secretion in adult mongrel dogs at dose 5 mg/kg given intravenously; settings: Canis lupus familiaris, Stomach, route intravenous
Summary of the method: (§1)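 Dogs with Heidenhain pouches, 12–18 kg, fasted 18 h. Compound given iv in 3 mL or by gavage in 5 mL of 0.4% methylcellulose/saline, 1 h after infusion start. 30-min collections titrated. Summed 3-h AO against the same dog's control AO gives % inhibition. Usually one dog per compound.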

Rattus norvegicus [3] = organism: Rattus norvegicus; test: Oral gastric cytoprotective activity in the rat against ethanol-induced lesions; settings: Stomach
Summary of the method: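 Rats fasted and water-deprived for 20 h. Compound given orally, 1–30 mg/kg in 0.4% methylcellulose/saline, 30 min before 1 mL absolute ethanol po. Killed 1 h after ethanol. Linear hemorrhagic lesion lengths totalled per stomach, expressed as group mean. ED50 by linear regression.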

Canis familiaris [4] = test: Inhibition of histamine stimulated gastric acid secretion in adult mongrel dogs at dose 2 mg/kg given intravenously; settings: Canis lupus familiaris, Stomach, route intravenous; summary of the method: as §1
Canis familiaris [5] = test: Inhibition of histamine stimulated gastric acid secretion in adult mongrel dogs at dose 8 mg/kg given orally; settings: Canis lupus familiaris, Stomach, route oral; summary of the method: as §1
Canis familiaris [6] = test: Inhibition of histamine stimulated gastric acid secretion in mongrel dogs following 4 mg/kg p.o. administration.; settings: Canis lupus familiaris, Stomach, route oral; summary of the method: as §1

SMILES | inhibition in vivo at 40 mg/kg (Rattus norvegicus [1]) [%] | inhibition in vivo at 5 mg/kg (Canis familiaris [2]) [%] | ED50 (Rattus norvegicus [3]) [mg/kg] | inhibition in vivo at 2 mg/kg (Canis familiaris [4]) [%] | inhibition in vivo at 8 mg/kg (Canis familiaris [5]) [%] | inhibition in vivo at 4 mg/kg (Canis familiaris [6]) [%]
CNC(=O)Cc1c(C)nc2c(OCc3ccccc3)cccn12 | 24 | 14 | – | – | – | –
Cc1nc2c(OCc3ccccc3)cccn2c1C(N)=O | 42 | 2 | – | – | – | –
Cc1nc2c(S(=O)(=O)Cc3ccccc3)cccn2c1CC#N | 9 | 6 | 16 | – | – | –
Cc1nc2c(C[S+]([O-])c3ccccc3)cccn2c1C (configuration not stated) | 42 | – | – | 0 | – | –
Cc1nc2c(OCc3ccccn3)cccn2c1CC#N | 56 | 29 | 2.4 | – | – | –
Cc1nc2c(OCc3cccc(C(F)(F)F)c3)cccn2c1CC#N | 61 | 30 | 6.5 | – | 38 | –
Cc1nc2c(OCc3ccccc3)cccn2c1CC(=N)S | 67 | 62 | 7 | 21 | 60 | 34
Cc1nc2ccc(CCc3ccccc3)cn2c1CC#N | 8 | 0 | 2.7 | – | – | –
CCc1nc2c(OCc3ccccc3)cccn2c1C | 79 | – | 9.8 | 78 | 27 | –
COC(=O)Cc1c(C)nc2c(OCc3ccccc3)cccn12 | 23 | 16 | – | – | – | –
Cc1cn2cccc(OCc3ccccc3)c2n1 | 62 | 70 | 4 | 61 | 0 | –
N#CCc1c(C(F)(F)F)nc2c(OCc3ccccc3)cccn12 | 0 | 0 | – | – | – | –
Cc1nc2c(OCc3ccccc3)cccn2c1Br | 26 | 63 | – | – | 0 | –
COc1ccc(COc2cccn3c(CC#N)c(C)nc23)cc1 | 25 | – | – | 43 | 7 | 13
Cc1nc2c(OCc3ccccc3)cccn2c1COC(=O)C(C)(C)C | 48 | – | 8 | 43 | 12 | –
CCSCc1c(C)nc2c(OCc3ccccc3)cccn12 | 36 | 0 | – | – | – | –
Cc1nc2c(O)cccn2c1CC#N | 0 | 0 | – | – | – | –
Cc1nc2c(OCc3ccncc3)cccn2c1CC#N | 51 | 36 | 2.6 | – | – | –
CC(=O)OCc1c(C)nc2c(OCc3ccccc3)cccn12 | 88 | 87 | 5.5 | 54 | 24 | –
CCc1c(C)nc2c(OCc3ccccc3)cccn12 | – | – | 2 | 37 | – | –

SMILES | inhibition in vivo at 40 mg/kg (Rattus norvegicus [1]) [%] | inhibition in vivo at 5 mg/kg (Canis familiaris [2]) [%] | ED50 (Rattus norvegicus [3]) [mg/kg] | inhibition in vivo at 2 mg/kg (Canis familiaris [4]) [%] | inhibition in vivo at 8 mg/kg (Canis familiaris [5]) [%] | inhibition in vivo at 4 mg/kg (Canis familiaris [6]) [%]
CC(C)c1nc2c(OCc3ccccc3)cccn2c1CC#N | 72 | 96 | 5 | – | 39 | 36
Cc1nc2c(Oc3ccccc3)cccn2c1CC#N | 24 | 0 | 3.4 | – | – | –
Cc1nc2c(COc3ccccc3)cccn2c1C | 48 | – | 6 | 44 | 21 | –
CC(=O)c1c(C)nc2c(OCc3ccccc3)cccn12 | 57 | 9 | – | – | – | –
Cc1nc2c(OCc3ccccc3)cccn2c1CC(=N)N | 79 | 0 | – | – | – | –
c1ccc(COc2cccn3c4c(nc23)CCCC4)cc1 | – | – | – | 24 | 28 | –
Cc1nc2c(OCc3ccoc3)cccn2c1CC#N | 99 | 60 | 1.4 | – | 42 | –
Cc1nc2c([S+]([O-])Cc3ccccc3)cccn2c1CC#N (configuration not stated) | 37 | 26 | 5 | – | – | –
Cc1nc2c(OCc3ccccc3)cccn2c1COC(=O)N(C)C | 75 | 23 | – | – | 49 | –
C/N=C(/S)Cc1c(C)nc2c(OCc3ccccc3)cccn12 | 7 | 0 | – | – | – | –
Cc1nc2c(OCc3ccc(S(C)(=O)=O)cc3)cccn2c1CC#N | 2 | – | – | – | – | –
Cc1nc2c(OCc3ccccc3)cccn2c1C(C)C#N (configuration not stated) | 74 | – | 2.9 | 4 | 1 | –
Cc1nc2c(OCc3ccccc3)cccn2c1CC(N)=O | 28 | 46 | 27 | – | – | 0
COCc1c(C)nc2c(OCc3ccccc3)cccn12 | 99 | 29 | – | – | 37 | –
Cc1nc2c(OCc3ccccc3)cccn2c1C(C)(C)C#N | 57 | 0 | 12.3 | – | – | –
CCOCc1c(C)nc2c(OCc3ccccc3)cccn12 | 84 | 35 | – | – | 0 | –
Cc1nc2c(OCc3ccc(C#N)cc3)cccn2c1CC#N | 69 | 71 | 8 | – | 33 | 0
Cc1nc2c(OCc3ccccc3)cccn2c1COC(=O)c1cccnc1 | 87 | 88 | – | – | 0 | –
Cc1nc2c(OCc3ccccc3)cccn2c1CC(=O)O | 12 | 24 | – | – | – | –
Cc1nc2c(OCc3cccnc3)cccn2c1CC#N | 46 | 8 | 7.4 | – | – | –

SMILES | inhibition in vivo at 40 mg/kg (Rattus norvegicus [1]) [%] | inhibition in vivo at 5 mg/kg (Canis familiaris [2]) [%] | ED50 (Rattus norvegicus [3]) [mg/kg] | inhibition in vivo at 2 mg/kg (Canis familiaris [4]) [%] | inhibition in vivo at 8 mg/kg (Canis familiaris [5]) [%] | inhibition in vivo at 4 mg/kg (Canis familiaris [6]) [%]
Cc1nc2c(OCc3ccc(Cl)c(Cl)c3)cccn2c1CC#N | 42 | – | 6 | 89 | 23 | 16
Cc1nc2c(OCc3ccccc3)cccn2c1CS(C)(=O)=O | 61 | 0 | – | – | – | –
Cc1nc2c(OCc3ccccc3)cccn2c1CC(=S)N(C)C | 21 | 0 | – | – | – | –
Cc1nc2c(OCc3ccccc3)cccn2c1C[S+](C)[O-] (configuration not stated) | 0 | 18 | – | – | – | –
CCCCC(=O)OCc1c(C)nc2c(OCc3ccccc3)cccn12 | 45 | 96 | – | – | 13 | –
Cc1nc2c(OCc3ccccc3)cccn2c1Cl | 93 | 37 | – | – | 43 | –
Cc1nc2c(OCc3ccccc3)cccn2c1CCC#N | 40 | 20 | 1.5 | – | – | –
Cc1nc2c(OCc3ccc(F)cc3)cccn2c1CC#N | 99 | 95 | 5 | – | 87 | 35
Cc1nc2c(OCc3cccc4ccccc34)cccn2c1CC#N | 0 | 78 | 9.8 | – | 15 | –
Cc1nc2c(OCc3ccc(C(C)(C)C)cc3)cccn2c1CC#N | 47 | 52 | – | – | 47 | 37
CCOC(=O)c1c(C)nc2c(OCc3ccccc3)cccn12 | 22 | – | – | – | – | –
Cc1nc2c(OCc3ccccc3)cccn2c1CC1=NCCN1 | 69 | – | – | – | – | –
Cc1nc2c(SCc3ccccc3)cccn2c1CC#N | 22 | 89 | 7 | – | 2 | –
Cc1nc2c(N(C)Cc3ccccc3)cccn2c1CC#N | 94 | – | – | 46 | – | 23
Cc1nc2c(OCCCc3ccccc3)cccn2c1CC#N | 64 | 80 | 4.3 | – | 8 | –
c1ccc(COc2cccn3c4c(nc23)CCC4)cc1 | 26 | 0 | – | – | – | –
CSCc1c(C)nc2c(OCc3ccccc3)cccn12 | 29 | 8 | – | – | – | –
Cc1cc(C)c(COc2cccn3c(CC#N)c(C)nc23)c(C)c1 | 49 | 86 | – | 22 | 40 | 0
Cc1nc2cc(CCc3ccccc3)ccn2c1CC#N | 11 | – | 3 | 26 | – | –
Cc1nc2c(OCc3ccccc3F)cccn2c1CC#N | 96 | 97 | 6 | – | 65 | 34
